Test results reported in ChEMBL document CHEMBL1208778, “Synthesis and anti-cancer activity of chalcone linked imidazolones” (2010).

What was measured:
Assay type in all cases: functional
[1] = tested on: SK-MEL-28; test: Growth inhibition of human SK-MEL-28 cells
Outline: (§1)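 Five-dose testing was run within the NCI (Bethesda) in vitro Anticancer Screen Program on a panel of 53 human tumour cell lines from nine cancer types. Growth inhibition is reported as GI50.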

[2] = tested on: NCI-H23; test: Growth inhibition of human NCI-H23 cells; outline: as §1
[3] = tested on: SK-OV-3; test: Growth inhibition of human SKOV3 cells
Outline: (§2)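 Compounds that passed a preliminary screen were tested at five doses in the NCI (Bethesda) in vitro Anticancer Screen Program against a 53-line human tumour panel spanning leukemia, lung, colon, CNS, melanoma, ovarian, renal, prostate and breast. Growth inhibition is reported as GI50.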

[4] = tested on: SNB-75; test: Growth inhibition of human SNB75 cells; outline: as §2
[5] = tested on: 786-0; test: Growth inhibition of human 786-0 cells; outline: as §1
[6] = tested on: MCF7; test: Cell cycle arrest in human MCF7 cells assessed as accumulation at G2/M phase at 10 uM after 24 hrs by FACS analysis
Outline: (§3)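 MCF-7 breast carcinoma cells were exposed to 10 µM test compound for 24 h, with DMSO as the vehicle control. Cell-cycle distribution was read by FACS as the percentage of cells in G0, G1, S and G2/M.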

[7] = tested on: MCF7; test: Cell cycle arrest in human MCF7 cells assessed as accumulation at G0 phase at 10 uM after 24 hrs by FACS analysis; outline: as §3
[8] = tested on: HT-29; test: Growth inhibition of human HT-29 cells; outline: as §1
[9] = tested on: OVCAR-4; test: Growth inhibition of human OVCAR4 cells; outline: as §1
[10] = tested on: LOX IMVI; test: Growth inhibition of human LOXIMVI cells; outline: as §1
[11] = tested on: SN12C; test: Growth inhibition of human SN12C cells; outline: as §2
[12] = tested on: TK-10; test: Growth inhibition of human TK10 cells; outline: as §2
[13] = Growth inhibition of human Hs 578T cells; outline: as §1
[14] = Growth inhibition of human RPMI8266 cells; outline: as §1
[15] = tested on: SF-268; test: Growth inhibition of human SF268 cells; outline: as §1
[16] = tested on: NCI-H322M; test: Growth inhibition of human NCI-H322M cells; outline: as §1
[17] = tested on: OVCAR-3; test: Growth inhibition of human OVCAR-3 cells; outline: as §1
[18] = tested on: UACC-62; test: Growth inhibition of human UACC62 cells; outline: as §2
[19] = tested on: MDA-MB-231; test: Growth inhibition of human MDA-MB-231 cells; outline: as §1
[20] = tested on: Malme-3M; test: Growth inhibition of human MALME-3M cells; outline: as §1
[21] = tested on: SW-620; test: Growth inhibition of human SW620 cells; outline: as §2
[22] = tested on: MDA-MB-435; test: Growth inhibition of human MDA-MB-435 cells; outline: as §1
[23] = tested on: COLO 205; test: Growth inhibition of human COLO205 cells; outline: as §1
[24] = tested on: MCF7; test: Cell cycle arrest in human MCF7 cells assessed as accumulation at G0 phase at 30 uM after 24 hrs by FACS analysis
Outline: (§4)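 MCF-7 cells were treated at 30 µM for 24 h alongside a DMSO control. Fractions in G0, G1, S and G2/M phases were measured by FACS, and values are means of three experiments.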

[25] = tested on: HCT-116; test: Growth inhibition of human HCT116 cells; outline: as §1
[26] = tested on: UO-31; test: Growth inhibition of human UO31 cells; outline: as §2
[27] = tested on: MCF7; test: Cell cycle arrest in human MCF7 cells assessed as accumulation at G1 phase at 30 uM after 24 hrs by FACS analysis; outline: as §4
[28] = tested on: KM12; test: Growth inhibition of human KM12 cells; outline: as §1
[29] = tested on: MCF7; test: Cell cycle arrest in human MCF7 cells assessed as accumulation at G2/M phase at 30 uM after 24 hrs by FACS analysis; outline: as §4
[30] = tested on: SF-539; test: Growth inhibition of human SF539 cells; outline: as §1
[31] = tested on: CAKI-1; test: Growth inhibition of human Caki1 cells; outline: as §1
[32] = tested on: HCT-15; test: Growth inhibition of human HCT15 cells; outline: as §1
[33] = tested on: UACC-257; test: Growth inhibition of human UACC257 cells; outline: as §2
[34] = tested on: NCI-H226; test: Growth inhibition of human NCI-H226 cells; outline: as §1
[35] = tested on: MCF7; test: Cell cycle arrest in human MCF7 cells assessed as accumulation at S phase at 30 uM after 24 hrs by FACS analysis; outline: as §4
[36] = tested on: T47D; test: Growth inhibition of human T47D cells; outline: as §2
[37] = tested on: HCC 2998; test: Growth inhibition of human HCC2998 cells; outline: as §1
[38] = tested on: OVCAR-5; test: Growth inhibition of human OVCAR5 cells; outline: as §1
[39] = tested on: ACHN; test: Growth inhibition of human ACHN cells; outline: as §1
[40] = tested on: U-251; test: Growth inhibition of human U251 cells; outline: as §2
[41] = tested on: HOP-62; test: Growth inhibition of human HOP62 cells; outline: as §1
[42] = tested on: M14; test: Growth inhibition of human M14 cells; outline: as §1
[43] = tested on: SK-MEL-5; test: Growth inhibition of human SK-MEL-5 cells; outline: as §1
[44] = tested on: K562; test: Growth inhibition of human K562 cells; outline: as §1
[45] = tested on: NCI-H522; test: Growth inhibition of human NCI-H522 cells; outline: as §1
[46] = tested on: BT-549; test: Growth inhibition of human BT549 cells; outline: as §1
[47] = tested on: EKVX; test: Growth inhibition of human EKVX cells; outline: as §1
[48] = tested on: PC-3; test: Growth inhibition of human PC3 cells; outline: as §1
[49] = tested on: NCI-H460; test: Growth inhibition of human NCI-H460 cells; outline: as §1
[50] = tested on: RXF 393; test: Growth inhibition of human RXF393 cells; outline: as §1
[51] = tested on: HOP-92; test: Growth inhibition of human HOP92 cells; outline: as §1
[52] = tested on: A498; test: Growth inhibition of human A498 cells; outline: as §1
[53] = tested on: A549; test: Growth inhibition of human A549 cells; outline: as §1
[54] = tested on: MCF7; test: Cell cycle arrest in human MCF7 cells assessed as accumulation at S phase at 10 uM after 24 hrs by FACS analysis; outline: as §3
[55] = tested on: SF-295; test: Growth inhibition of human SF295 cells; outline: as §1
[56] = tested on: MCF7; test: Cell cycle arrest in human MCF7 cells assessed as accumulation at G1 phase at 10 uM after 24 hrs by FACS analysis; outline: as §3
[57] = tested on: SNB-19; test: Growth inhibition of human SNB19 cells; outline: as §2
[58] = tested on: NCI/ADR-RES; test: Growth inhibition of human NCI/ADR-RES cells; outline: as §1
[59] = tested on: MCF7; test: Growth inhibition of human MCF7 cells; outline: as §1
[60] = tested on: SK-MEL-2; test: Growth inhibition of human SK-MEL-2 cells; outline: as §1
[61] = tested on: OVCAR-8; test: Growth inhibition of human OVCAR8 cells; outline: as §1

Molecule `COc1ccc(-c2cn(-c3cccc(C(=O)/C=C/c4cc(OC)c(OC)c(OC)c4)c3)c(=O)[nH]2)cc1` has a GI50 [1] of 2030 nM, a GI50 [2] of 1630 nM and a GI50 [3] of 4.6 µM. It also gave a GI50 [4] of 4.59 µM, a GI50 [5] of 1.61 µM and an Activity [6] of 14.08%. The Activity [7] was 3.79%, the GI50 [8] was 1280 nM and the GI50 [9] was 3.57 µM. It also gave a GI50 [10] of 720 nM, a GI50 [11] of 3.5 µM and a GI50 [12] of 3.04 µM. It also gave a GI50 [13] of 3.39 µM, a GI50 [14] of 920 nM and a GI50 [15] of 3.21 µM. For the same molecule, the GI50 [16] was 2.66 µM, the GI50 [17] was 1780 nM and the GI50 [18] was 2.06 µM. It also gave a GI50 [19] of 5.48 µM, a GI50 [20] of 1.79 µM and a GI50 [21] of 450 nM. For the same molecule, the GI50 [22] was 1860 nM, the GI50 [23] was 1.84 µM and the Activity [24] was 36.02%. For the same molecule, the GI50 [25] was 370 nM, the GI50 [26] was 1.91 µM and the Activity [27] was 46.02%. For the same molecule, the GI50 [28] was 1420 nM, the Activity [29] was 9.51% and the GI50 [30] was 2000 nM. It also gave a GI50 [31] of 3.05 µM, a GI50 [32] of 1380 nM and a GI50 [33] of 3.04 µM. It also gave a GI50 [34] of 35.2 µM, an Activity [35] of 8.45% and a GI50 [36] of 3.84 µM. The GI50 [37] was 1640 nM, the GI50 [38] was 2.64 µM and the GI50 [39] was 1820 nM. It also gave a GI50 [40] of 880 nM, a GI50 [41] of 5.91 µM and a GI50 [42] of 1.85 µM. It also gave a GI50 [43] of 2030 nM, a GI50 [44] of 1270 nM and a GI50 [45] of 1850 nM. It also gave a GI50 [46] of 2.59 µM, a GI50 [47] of 4.2 µM and a GI50 [48] of 6.22 µM. It also gave a GI50 [49] of 1560 nM, a GI50 [50] of 1.92 µM and a GI50 [51] of 14.9 µM. It also gave a GI50 [52] of 4.21 µM, a GI50 [53] of 11.8 µM and an Activity [54] of 21.47%. The GI50 [55] was 4.95 µM, the Activity [56] was 60.66% and the GI50 [57] was 4.38 µM. The GI50 [58] was 1700 nM, the GI50 [59] was 440 nM and the GI50 [60] was 2.63 µM. The GI50 [61] was 2.53 µM.
Molecule `COc1ccc(-c2cn(-c3cccc(C(=O)/C=C/c4ccc(O)c(OC)c4)c3)c(=O)[nH]2)cc1` has a GI50 [1] of 2030 nM, a GI50 [2] of 2850 nM and a GI50 [3] of 4.77 µM. For the same molecule, the GI50 [4] was 4.73 µM, the GI50 [5] was 4.53 µM and the Activity [6] was 26.18%. The Activity [7] was 2.16%, the GI50 [8] was 3840 nM and the GI50 [9] was 6.08 µM. It also gave a GI50 [10] of 2440 nM, a GI50 [11] of 4.11 µM and a GI50 [12] of 6.08 µM. It also gave a GI50 [13] of 4.25 µM, a GI50 [14] of 1350 nM and a GI50 [15] of 3.4 µM. The GI50 [16] was 8.2 µM, the GI50 [17] was 2700 nM and the GI50 [18] was 3.96 µM. For the same molecule, the GI50 [19] was 5.25 µM, the GI50 [20] was 4.42 µM and the GI50 [21] was 2500 nM. For the same molecule, the GI50 [22] was 3350 nM, the GI50 [23] was 6.61 µM and the Activity [24] was 20.5%. The GI50 [25] was 1930 nM, the GI50 [26] was 5.19 µM and the Activity [27] was 54.5%. For the same molecule, the GI50 [28] was 1770 nM, the Activity [29] was 9% and the GI50 [30] was 2250 nM. For the same molecule, the GI50 [31] was 4.99 µM, the GI50 [32] was 3150 nM and the GI50 [33] was 13.3 µM. The GI50 [34] was 4.1 µM, the Activity [35] was 16% and the GI50 [36] was 3.6 µM. The GI50 [37] was 2320 nM, the GI50 [38] was 3.38 µM and the GI50 [39] was 3400 nM. It also gave a GI50 [40] of 3450 nM, a GI50 [41] of 5.15 µM and a GI50 [42] of 5.14 µM. It also gave a GI50 [43] of 2630 nM, a GI50 [44] of 2350 nM and a GI50 [45] of 3480 nM. For the same molecule, the GI50 [46] was 4.57 µM, the GI50 [47] was 13.4 µM and the GI50 [48] was 3.05 µM. The GI50 [49] was 3230 nM, the GI50 [50] was 5.85 µM and the GI50 [51] was 2.96 µM. For the same molecule, the GI50 [52] was 3.72 µM, the GI50 [53] was 4.14 µM and the Activity [54] was 14%. It also gave a GI50 [55] of 13.9 µM, an Activity [56] of 57.66% and a GI50 [57] of 5.84 µM. The GI50 [58] was 2560 nM, the GI50 [59] was 3180 nM and the GI50 [60] was 5.54 µM. For the same molecule, the GI50 [61] was 4.97 µM.
